Source: ChEMBL document CHEMBL2216753, “Novel 1,4-benzoxazine and 1,4-benzodioxine inhibitors of angiogenesis” (Eur J Med Chem, 2012)
Activity calls are given as the source filed them. The rule behind the calls is not given here.

Assays:
[1] = tested on: MCF7; test: Cytotoxicity against human MCF7 cells at 30 uM after 3 days by coulter counter method; type: cell-based; settings: mcf7, 72 h
How it was run: (§1)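 Cells seeded at 10,000 cells per cm2; after 16 h, fresh medium with test compound added. Cells trypsinized and counted with a Coulter counter on day 4 (BAEC, HeLa, MCF-7) or day 7 (HMEC-1). Cytotoxicity (cell death) was judged after 3 days in culture. HMEC-1 grown in EGM-2 with supplements and growth factors.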

[2] = Antiproliferative activity against bovine BAEC cells after 4 days by coulter counter method; type: functional, cell-based; settings: Bos taurus, 96 h
[3] = tested on: HeLa; test: Antiproliferative activity against human HeLa cells after 4 days by coulter counter method; type: functional, cell-based; settings: 96 h
[4] = Cytotoxicity against human HMEC1 cells at 100 uM after 3 days by coulter counter method; type: cell-based; settings: hmec-1, 72 h; how it was run: as §1
[5] = tested on: MCF7; test: Cytotoxicity against human MCF7 cells at 100 uM after 3 days by coulter counter method; type: cell-based; settings: mcf7, 72 h; how it was run: as §1
[6] = Cytotoxicity against bovine BAEC cells at 30 uM after 3 days by coulter counter method; type: cell-based, Bos taurus; settings: cattle, 72 h; how it was run: as §1
[7] = tested on: MAEC; test: Antimigratory activity against mouse MAEC cell migration after 5 hrs by wound closure assay; type: functional, cell-based
How it was run: (§2)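 Confluent MAEC monolayers wounded with a 1.0-mm wide micropipette tip, then incubated in fresh medium with test compound. Wounds photographed after 5 h and width calculated from digital images. Mean ± SD of 2–4 independent experiments; Student t test, p < 0.05 significant.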

[8] = tested on: HMEC-1; test: Antiangiogenic activity in human HMEC1 cells assessed as inhibition of tube formation at 30 uM after 4 to 6 hrs by matrigel assay; type: functional, cell-based
How it was run: (§3)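 HMEC-1 (60,000 cells) seeded on matrigel (10 mg/mL) after 30 min gelling at 37 °C, in DMEM containing test compound; after 4–6 h cells photographed and tubes scored 0 (none) to 3 (maximal, like untreated control). Mean ± SD of 2–4 independent experiments; Student t test, p < 0.05 significant.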

[9] = tested on: MCF7; test: Antiproliferative activity against human MCF7 cells after 4 days by coulter counter method; type: functional, cell-based; settings: MCF7, 96 h
[10] = tested on: HeLa; test: Cytotoxicity against human HeLa cells at 100 uM after 3 days by coulter counter method; type: cell-based; settings: 72 h; how it was run: as §1
[11] = Cytotoxicity against human HMEC1 cells at 30 uM after 3 days by coulter counter method; type: cell-based; settings: hmec-1, 72 h; how it was run: as §1
[12] = Cytotoxicity against bovine BAEC cells at 100 uM after 3 days by coulter counter method; type: cell-based, Bos taurus; settings: cattle, 72 h; how it was run: as §1
[13] = tested on: MAEC; test: Antimigratory activity against mouse MAEC cell migration at 30 uM after 5 hrs by wound closure assay; type: functional; how it was run: as §2
[14] = tested on: HMEC-1; test: Antiangiogenic activity in human HMEC1 cells assessed as inhibition of tube formation at 10 uM after 4 to 6 hrs by matrigel assay; type: functional, cell-based; how it was run: as §3
[15] = species on record: Gallus gallus; test: Antiangiogenic activity in chicken embryo chorioallantoic membrane model at 250 nmol/disc after 3 days; type: functional, tissue-based
[16] = Antimigratory activity against mouse MAEC cell migration at 10 uM after 5 hrs by wound closure assay; type: functional; how it was run: as §2
[17] = tested on: HeLa; test: Cytotoxicity against human HeLa cells at 30 uM after 3 days by coulter counter method; type: cell-based; settings: 72 h; how it was run: as §1
[18] = Antiproliferative activity against human HMEC1 cells after 7 days by coulter counter method; type: functional, cell-based; settings: HMEC-1, 168 h
[19] = tested on: HMEC-1; test: Antiangiogenic activity in human HMEC1 cells assessed as inhibition of tube formation after 4 to 6 hrs by matrigel assay; type: functional, cell-based; how it was run: as §3

SMILES	Activity [1]	IC50 [2] [µM]	IC50 [3] [µM]	Activity [4]	Activity [5]	Activity [6]	inhibition [7]	inhibition [8]	IC50 [9] [µM]	Activity [10]	Activity [11]	Activity [12]	inhibition [13]	inhibition [14]	inhibition [15]	inhibition at 10 µM [16] [%]	Activity [17]	IC50 [18] [µM]	inhibition [19]
CCOC(=O)CN(Cc1cc(F)cc(F)c1)c1ccc2c(c1)OC(C)(COc1ccc(C(=N)N)cc1)CN2C (stereo unspecified)	Toxic	4.1	4.9	Toxic	Toxic	Toxic	Dose-dependent effect	Active	3.5	Toxic	Toxic	Toxic	Active	inactive	Active	50	Toxic	1.8	
CCOC(=O)C(=O)N(Cc1ccc(F)cc1)c1ccc2c(c1)N(C)CC(C)(COc1ccc(C(=N)N)cc1)O2 (stereo unspecified)	Non-toxic	6.6	14	Toxic	Toxic	Non-toxic	Dose-dependent effect		5.5	Toxic	Non-toxic	Toxic	Active		Active	50	Non-toxic	8.4	Dose-dependent effect
CCOC(=O)CN(Cc1ccc(F)cc1)c1ccc2c(c1)N(C)CC(C)(COc1ccc(C(=N)N)cc1)O2 (stereo unspecified)	Toxic	3.8	4.8	Toxic	Toxic	Toxic	Dose-dependent effect	Active	4.1	Toxic	Toxic	Toxic	Active	inactive	Active	50	Toxic	6	
CCOC(=O)CN(Cc1ccc(F)c(F)c1)c1ccc2c(c1)OC(C)(COc1ccc(C(=N)N)cc1)CN2C (stereo unspecified)	Toxic	4	4.1	Toxic	Toxic	Toxic	Dose-dependent effect	Active	4	Toxic	Toxic	Toxic	Active	inactive	Active	50	Toxic	2.5	
CCOC(=O)C(=O)N(Cc1cccc(F)c1)c1ccc2c(c1)OC(C)(COc1ccc(C(=N)N)cc1)CN2C (stereo unspecified)	Non-toxic	6.5	7.7	Toxic	Toxic	Non-toxic	Dose-dependent effect		3.8	Toxic	Non-toxic	Toxic	Active		Active	50	Non-toxic	7.9	Dose-dependent effect
CCOC(=O)C(=O)N(Cc1cc(F)cc(F)c1)c1ccc2c(c1)N(C)CC(C)(COc1ccc(C(=N)N)cc1)O2 (stereo unspecified)	Non-toxic	11	6.9	Toxic	Toxic	Non-toxic	Dose-dependent effect		5.2	Toxic	Non-toxic	Toxic	Active		Active	50	Non-toxic	7.8	Dose-dependent effect
CCOC(=O)C(=O)N(Cc1cccc(F)c1)c1ccc2c(c1)N(C)CC(C)(COc1ccc(C(=N)N)cc1)O2 (stereo unspecified)							Dose-dependent effect						Active		Active				Dose-dependent effect
CCOC(=O)CN(Cc1cccc(F)c1)c1ccc2c(c1)OC(C)(COc1ccc(C(=N)N)cc1)CN2C (stereo unspecified)	Toxic	4.1	4.5	Toxic	Toxic	Toxic	Dose-dependent effect	Active	3.9	Toxic	Toxic	Toxic	Active	inactive	Active	50	Toxic	2.6	
CCOC(=O)C(=O)N(Cc1ccc(F)c(F)c1)c1ccc2c(c1)OC(C)(COc1ccc(C(=N)N)cc1)CN2C (stereo unspecified)	Non-toxic	4.9	11	Toxic	Toxic	Non-toxic	Dose-dependent effect		5.8	Toxic	Non-toxic	Toxic	Active		Active	50	Non-toxic	6.7	Dose-dependent effect
CCOC(=O)C(=O)N(Cc1ccc(F)cc1)c1ccc2c(c1)OC(C)(COc1ccc(C(=N)N)cc1)CN2C (stereo unspecified)	Non-toxic	6.9	14	Toxic	Toxic	Non-toxic	Dose-dependent effect		6.3	Toxic	Non-toxic	Toxic	Active		Active	50	Non-toxic	7.6	Dose-dependent effect
CCOC(=O)C(=O)N(Cc1ccc(F)c(F)c1)c1ccc2c(c1)N(C)CC(C)(COc1ccc(C(=N)N)cc1)O2 (stereo unspecified)	Non-toxic	7.4	14	Toxic	Toxic	Non-toxic	Dose-dependent effect		6.3	Toxic	Non-toxic	Toxic	Active		Active	50	Non-toxic	8.3	Dose-dependent effect
CCOC(=O)CN(Cc1ccc(F)c(F)c1)c1ccc2c(c1)N(C)CC(C)(COc1ccc(C(=N)N)cc1)O2 (stereo unspecified)	Toxic	4.1	4.8	Toxic	Toxic	Toxic	Dose-dependent effect	Active	3.9	Toxic	Toxic	Toxic	Active	inactive	Active	50	Toxic	4.2	
